Experiments:
HBV = assay: Anti-HBV assay in HBV-producing HepG2 2.2.15 cells; assay type: cell-based, hepatitis B virus; conditions: for EC50: Hepatitis B virus, HepG2 2.2.15, 336 h, read-out: EC50 (nM) against HBV
Outline: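 […] cells seeded at 4 × 10^3 per well with a range of test-compound concentrations; medium and compound renewed on days 3 and 7. On day 14, total cellular DNA was extracted and HBV genomes quantified by real-time PCR (95 °C 10 min; 50 cycles of 95 °C 10 s, 60 °C 1 min). Copies were derived from CT against 10-fold HBV plasmid dilutions, compared with no-compound controls, and EC50 was obtained by linear forecast.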

[1] = Cytotoxicity in HepG2.2.15 cells; assay type: cell-based; conditions: human
Outline: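 Cells plated at 2 × 10^3 per well, exposed continuously to test compound for 14 days; viable cells counted by CCK-8 relative to no-compound controls to give CC50.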

| EC50 (HBV) [nM] | Structure (SMILES) | times lower anti-HBV activity compared to compound (E)-6 (HBV; HepG2 2.2.15 cells, relative to (E)-6) [times] | CC50 at 14 days [1] [µM] |
| --- | --- | --- | --- |
| 585 ± 358 | N#C[C@]1(CO)/C(=C/F)[C@@H](n2cnc3c(=O)[nH]c(N)nc32)C[C@@H]1O [(Z)-6, (1S,3S,5S,Z)-3-(2-Amino-6-oxo-1,6-dihydro-9H-purin-9-yl)-2-(fluoromethylene)-5-hydroxy-1-(hydroxymethyl)cyclopentane-1-carbonitrile] | ~500 | > 100 |
| 2.3 ± 0.6 | C=C1[C@H](CO)[C@@H](O)C[C@@H]1n1cnc2c(=O)[nH]c(N)nc21 [Compound 1, entecavir, reference compound] | – | 63 |
| 0.3 ± 0.1 | N#C[C@]1(CO)O[C@@H](n2cnc3c(=O)[nH]c(N)nc32)C[C@@H]1O [Compound 2, 4′-cyano-deoxyguanosine, reference compound] | – | 3 ± 0.2 |
| 1.2 ± 0.7 | N#C[C@]1(CO)/C(=C\F)[C@@H](n2cnc3c(=O)[nH]c(N)nc32)C[C@@H]1O [Compound (E)-6, (1S,3S,5S,E)-3-(2-Amino-6-oxo-1,6-dihydro-9H-purin-9-yl)-2-(fluoromethylene)-5-hydroxy-1-(hydroxymethyl)cyclopentane-1-carbonitrile] | – | 93 |

— paper PMC10230191 (RSC Advances, 2023)
